Experimental data as given in ChEMBL document CHEMBL2046311, “Design, synthesis, and molecular hybrids of caudatin and cinnamic acids as novel anti-hepatitis B virus agents” (Eur J Med Chem, 2012).
pIC50: −log10 of the molar value.

Experiments:
[1] = tested on: Hepatitis B virus; assay: Antiviral activity against Hepatitis B virus infected in human HepG2(2.2.15) cells assessed as inhibition of viral surface antigen secretion by ELISA; assay type: functional, organism-based
Procedure, shortened: (§1)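 HepG 2.2.15 cells in RPMI-1640 with 10% fetal calf serum at 37 °C, 5% CO2. Compounds dissolved in DMSO, culture DMSO below 2.5 μL/mL. Secreted HBeAg and HBsAg measured by ELISA. IC50 values are means of at least two experiments.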

[2] = tested on: Hepatitis B virus; assay: Antiviral activity against Hepatitis B virus infected in human HepG2(2.2.15) cells assessed as inhibition of viral DNA replication by PCR analysis; assay type: functional, organism-based
Procedure, shortened: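 HepG 2.2.15 cells grown in RPMI-1640 with 10% fetal calf serum, […] and penicillin/streptomycin at 37 °C, 5% CO2. Compounds added in DMSO, kept below 2.5 μL/mL. HBV DNA quantified by SYBR Green real-time PCR with HBV-specific primers spanning 541–591 bp. IC50 values are means of at least two experiments.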

[3] = Selectivity index, ratio of CC50 for human HepG2(2.2.15) cells to IC50 for Hepatitis B virus infected in human HepG2(2.2.15) cells assessed as inhibition of viral DNA replication; assay type: functional
Procedure, shortened: (§2)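 SI calculated as CC50 (MTT, HepG 2.2.15) divided by IC50 for the named read-out (HBV DNA by real-time PCR, or HBeAg or HBsAg secretion by ELISA), in the same cell line.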

[4] = Selectivity index, ratio of CC50 for human HepG2(2.2.15) cells to IC50 for Hepatitis B virus infected in human HepG2(2.2.15) cells assessed as inhibition of viral surface antigen secretion; assay type: functional; procedure, shortened: as §2
[5] = tested on: Hepatitis B virus; assay: Antiviral activity against Hepatitis B virus infected in human HepG2(2.2.15) cells assessed as inhibition of viral e antigen secretion by ELISA; assay type: functional, organism-based; procedure, shortened: as §1
[6] = Selectivity index, ratio of CC50 for human HepG2(2.2.15) cells to IC50 for Hepatitis B virus infected in human HepG2(2.2.15) cells assessed as inhibition of viral e antigen secretion; assay type: functional; procedure, shortened: as §2
[7] = Cytotoxicity against human HepG2(2.2.15) cells by modified-MTT assay; assay type: cell-based
Procedure, shortened: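 HepG 2.2.15 cells in RPMI-1640 with 10% fetal calf serum at 37 °C, 5% CO2. Compounds in DMSO, final DMSO below 2.5 μL/mL. Viability read by modified MTT method. CC50 is the mean of at least two experiments.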

| Compound | pIC50 [1] | pIC50 [2] | Ratio CC50/IC50 [3] | Ratio CC50/IC50 [4] | pIC50 [5] | Ratio CC50/IC50 [6] | CC50 [7] [µM] |
| --- | --- | --- | --- | --- | --- | --- | --- |
| CC(=O)[C@]1(O)CC[C@@]2(O)[C@]1(C)[C@H](OC(=O)/C=C(\C)C(C)C)C[C@@H]1[C@@]3(C)CC[C@H](OC(=O)/C=C/c4ccc(C(F)(F)F)cc4)CC3=CC[C@]12O | 4.22 | 5.00 | >125.9 | >21.1 | 2.90 | >1 | > 1270 |
| CC(=O)[C@]1(O)CC[C@@]2(O)[C@]1(C)[C@H](OC(=O)/C=C(\C)C(C)C)C[C@@H]1[C@@]3(C)CC[C@H](OC(=O)/C=C/c4cc(F)cc(F)c4)CC3=CC[C@]12O | 4.69 | 4.73 | >72 | >66 | 4.04 | >14.8 | > 1340 |
| CC(=O)[C@]1(O)CC[C@@]2(O)[C@]1(C)[C@H](OC(=O)/C=C(\C)C(C)C)C[C@@H]1[C@@]3(C)CC[C@H](OC(=O)/C=C/c4ccccc4F)CC3=CC[C@]12O | 4.14 | 5.11 | 68.1 | 7.3 | 4.67 | 24.2 | 523 |
| CC(=O)[C@]1(O)CC[C@@]2(O)[C@]1(C)[C@H](OC(=O)/C=C(\C)C(C)C)C[C@@H]1[C@@]3(C)CC[C@H](OC(=O)/C=C/c4ccc(C=O)cc4)CC3=CC[C@]12O | 4.63 | 5.20 | 6.3 | 1.7 | 4.72 | 2.1 | 40.2 |
| CC(=O)[C@]1(O)CC[C@@]2(O)[C@]1(C)[C@H](OC(=O)/C=C(\C)C(C)C)C[C@@H]1[C@@]3(C)CC[C@H](OC(=O)/C=C/c4cccc(Cl)c4)CC3=CC[C@]12O | 4.73 | 4.90 | >103.6 | >70.1 | 3.44 | >3.7 | > 1320 |
| CC(=O)[C@]1(O)CC[C@@]2(O)[C@]1(C)[C@H](OC(=O)/C=C(\C)C(C)C)C[C@@H]1[C@@]3(C)CC[C@H](OC(=O)/C=C/c4ccccc4)CC3=CC[C@]12O | 4.32 | 5.23 | >239.9 | >29.3 | 4.03 | >15 | > 1420 |
| CC(=O)[C@]1(O)CC[C@@]2(O)[C@]1(C)[C@H](OC(=O)/C=C(\C)C(C)C)C[C@@H]1[C@@]3(C)CC[C@H](OC(=O)/C=C/c4ccc(Br)cc4)CC3=CC[C@]12O | 4.44 | 4.80 | >80.6 | >35.5 | 3.31 | >2.7 | > 1290 |
| CC(=O)[C@]1(O)CC[C@@]2(O)[C@]1(C)[C@H](OC(=O)/C=C(\C)C(C)C)C[C@@H]1[C@@]3(C)CC[C@H](OC(=O)/C=C/c4cccc(F)c4F)CC3=CC[C@]12O | 4.88 | 5.54 | >41.2 | 9 | 4.79 | 7.2 | 118 |
| CC(=O)[C@]1(O)CC[C@@]2(O)[C@]1(C)[C@H](OC(=O)/C=C(\C)C(C)C)C[C@@H]1[C@@]3(C)CC[C@H](OC(=O)/C=C/c4cccc(C)c4)CC3=CC[C@]12O | 4.59 | 5.14 | >192.6 | >54.7 | 3.88 | >10.5 | > 1390 |
| CC(=O)[C@]1(O)CC[C@@]2(O)[C@]1(C)[C@H](OC(=O)/C=C(\C)C(C)C)C[C@@H]1[C@@]3(C)CC[C@H](OC(=O)/C=C/c4cccc(F)c4)CC3=CC[C@]12O | 5.08 | 5.32 | >224 | >126.7 | 4.90 | >84.7 | > 1060 |
| COc1cc(/C=C/C(=O)O[C@H]2CC[C@@]3(C)C(=CC[C@]4(O)[C@@H]3C[C@@H](OC(=O)/C=C(\C)C(C)C)[C@@]3(C)[C@]4(O)CC[C@@]3(O)C(C)=O)C2)cc(OC)c1 | 4.53 | 4.93 | >87.4 | >34.6 | 3.42 | >2.7 | > 1020 |
| CC(=O)[C@]1(O)CC[C@@]2(O)[C@]1(C)[C@H](OC(=O)/C=C(\C)C(C)C)C[C@@H]1[C@@]3(C)CC[C@H](OC(=O)/C=C/c4ccccc4C(F)(F)F)CC3=CC[C@]12O | 4.33 | 5.30 | 352.9 | 37.6 | < 2.89 | <1.4 | 1760 |
| CC(=O)[C@]1(O)CC[C@@]2(O)[C@]1(C)[C@H](OC(=O)/C=C(\C)C(C)C)C[C@@H]1[C@@]3(C)CC[C@H](OC(=O)/C=C/c4cccc(Br)c4)CC3=CC[C@]12O | 4.84 | 5.35 | 97 | 29.9 | 4.90 | 34.4 | 429 |
| CC(=O)[C@]1(O)CC[C@@]2(O)[C@]1(C)[C@H](OC(=O)/C=C(\C)C(C)C)C[C@@H]1[C@@]3(C)CC[C@H](OC(=O)/C=C/c4cccc([N+](=O)[O-])c4)CC3=CC[C@]12O | 4.30 | 4.25 | >28.1 | >31.7 | 3.68 | >7.7 | > 1590 |
| COc1ccc(/C=C/C(=O)O[C@H]2CC[C@@]3(C)C(=CC[C@]4(O)[C@@H]3C[C@@H](OC(=O)/C=C(\C)C(C)C)[C@@]3(C)[C@]4(O)CC[C@@]3(O)C(C)=O)C2)c(OC)c1OC | 4.91 | 4.68 | >73.5 | >125 | 4.55 | >55.3 | > 1550 |
| CC(=O)[C@]1(O)CC[C@@]2(O)[C@]1(C)[C@H](OC(=O)/C=C(\C)C(C)C)C[C@@H]1[C@@]3(C)CC[C@H](OC(=O)/C=C/c4ccc(F)c(F)c4F)CC3=CC[C@]12O | > 5.25 | 5.55 | 140.2 | >71.1 | 4.85 | 28.3 | 397 |
| CC(=O)[C@]1(O)CC[C@@]2(O)[C@]1(C)[C@H](OC(=O)/C=C(\C)C(C)C)C[C@@H]1[C@@]3(C)CC[C@H](OC(=O)/C=C/c4ccc(Cl)c([N+](=O)[O-])c4)CC3=CC[C@]12O | 5.02 | 5.20 | 71.3 | 47.3 | 4.10 | 5.7 | 450 |
| COc1ccccc1/C=C/C(=O)O[C@H]1CC[C@@]2(C)C(=CC[C@]3(O)[C@@H]2C[C@@H](OC(=O)/C=C(\C)C(C)C)[C@@]2(C)[C@]3(O)CC[C@@]2(O)C(C)=O)C1 | 4.19 | 5.14 | >324.1 | >36.9 | 3.12 | >3.1 | > 2370 |
